According to ChEMBL document CHEMBL1132303, “Novel pyrimidine and purine derivatives of L-ascorbic acid: synthesis and biological evaluation” (J Med Chem, 1999):
One block for each compound: values may come before it.

What was measured:
[1] = tested on: FM3A; assay: The compound was tested for growth inhibitory activity against FM3A/0 tumor cell lines; assay type: functional, cell-based; details: Mus musculus
[2] = tested on: HEL; assay: Minimum cytotoxic concentration that causes a microscopically detectable alteration of cell morphology in human embryonic lung cells; assay type: functional, cell-based
Summary of the method: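 Human embryonic lung cells checked under the microscope. Minimum concentration producing a detectable change in cell morphology.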

[3] = tested on: HEL; assay: The compound was tested for antiviral activity by measuring the concentration required to reduce plaque formation against Varicella zoster TK+OKA strain; assay type: functional, cell-based; details: Homo sapiens
Summary of the method: (§1)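 Plaque reduction in human embryonic lung cells with 20 PFU virus input. EC50 is the concentration that cuts plaque formation by 50%.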

[4] = tested on: HEL; assay: The compound was tested for antiviral activity by measuring the concentration required to reduce plaque formation against Varicella zoster TK+YS strain; assay type: functional, cell-based; details: Homo sapiens; summary of the method: as §1
[5] = tested on: HEL; assay: The compound was tested for antiviral activity by measuring the concentration required to reduce plaque formation against Varicella zoster TK-(deficient) 07/1 strain; assay type: functional, cell-based; details: Homo sapiens; summary of the method: as §1
[6] = tested on: HEL; assay: The compound was tested for antiviral activity by measuring the concentration required to reduce plaque formation against Varicella zoster TK-(deficient) YS/R strain; assay type: functional, cell-based; details: Homo sapiens; summary of the method: as §1
[7] = tested on: HEL; assay: The compound was tested for antiviral activity by measuring the concentration required to reduce plaque formation against cytomegalo virus Davis strain; assay type: functional, cell-based; details: Homo sapiens; summary of the method: as §1
[8] = tested on: HEL; assay: The compound was tested for cytotoxic concentration required to reduce human embryonic lung cell growth by 50%; assay type: functional, cell-based
Summary of the method: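 Human embryonic lung cell growth measured. Value is the concentration reducing cell growth by 50%.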

[9] = tested on: HEp-2; assay: The compound was tested for growth inhibitory activity against Hep2 tumor cell lines; assay type: functional, cell-based; details: Homo sapiens
Summary of the method: (§2)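 Monolayer cells in DMEM with 10% FBS, 2 mM glutamine, penicillin/streptomycin, 37 °C, 5% CO2, plated at 1.5 × 10^4/mL (HeLa, Hep2, MCF7, MiaPaCa2) or 2 × 10^4/mL (Hef522). MTT read-out, percent growth versus untreated controls. Mean of three parallel samples in three experiments; IC50 reported.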

[10] = tested on: HeLa; assay: The compound was tested for growth inhibitory activity against HeLa tumor cell lines; assay type: functional, cell-based; details: Homo sapiens; summary of the method: as §2
[11] = tested on: L1210; assay: The compound was tested for growth inhibitory activity against L1210/0 tumor cell lines; assay type: functional, cell-based; details: Mus musculus
[12] = tested on: MCF7; assay: The compound was tested for growth inhibitory activity against MCF-7 tumor cell lines; assay type: functional, cell-based; details: Homo sapiens; summary of the method: as §2
[13] = tested on: MIA PaCa-2; assay: The compound was tested for growth inhibitory activity against MiaPaCa2 tumor cell lines; assay type: functional, cell-based; details: Homo sapiens; summary of the method: as §2
[14] = tested on: MOLT-4; assay: The compound was tested for growth inhibitory activity against Molt4/C8 tumor cell lines; assay type: functional, cell-based; details: Homo sapiens
[15] = tested on: HEL; assay: The compound was tested for antiviral activity by measuring the concentration required to reduce plaque formation against cytomegalo virus AD-169 strain; assay type: functional, cell-based; details: Homo sapiens; summary of the method: as §1
[16] = tested on: CCRF-CEM; assay: The compound was tested for growth inhibitory activity against CEM/0 tumor cell lines; assay type: functional, cell-based; details: Homo sapiens
[17] = tested on: Hef522 normal fibroblasts (human); assay: The compound was tested for growth inhibitory activity against normal fibroblast (Hef522)

- IC50 [3]: 3 µM
- IC50 [4]: 3.4 µM
- IC50 [5]: 3.4 µM
- IC50 [6]: 1.8 µM
- IC50 [7]: 3.5 µM
- IC50 [10]: 50 µM
- IC50 [11]: 12.9 µM
- IC50 [12]: 20 µM
- IC50 [13]: 30 µM
- IC50 [14]: 4.8 µM
- IC50 [15]: 3.5 µM
- IC50 [16]: 13 µM
Structure (SMILES): O=C1O/C(=C\Cn2ccc(=O)[nH]c2=O)C(OCc2ccccc2)=C1OCc1ccccc1
- IC50 [1]: 17.7 µM
- MCC [2]: 20 µM
- IC50 [8]: 5 µM
- IC50 [9]: 40 µM
- IC50 [17]: 50 µM

- IC50 [3]: 0.3 µM
- IC50 [4]: 0.5 µM
- IC50 [5]: 0.5 µM
- IC50 [6]: 0.3 µM
- IC50 [7]: 0.4 µM
- IC50 [10]: 20 µM
- IC50 [11]: 2 µM
- IC50 [12]: 40 µM
- IC50 [13]: 30 µM
- IC50 [14]: 0.9 µM
- IC50 [15]: > 0.5 µM
- IC50 [16]: 1.6 µM
Structure (SMILES): O=C1O/C(=C\Cn2cc(C(F)(F)F)c(=O)[nH]c2=O)C(OCc2ccccc2)=C1OCc1ccccc1
- IC50 [1]: 3.6 µM
- MCC [2]: 2 µM
- IC50 [8]: 1 µM
- IC50 [9]: 40 µM
- IC50 [17]: 60 µM

- IC50 [3]: 1.3 µM
- IC50 [4]: > 2 µM
- IC50 [5]: > 2 µM
- IC50 [6]: 1 µM
- IC50 [7]: > 2 µM
- IC50 [10]: 30 µM
- IC50 [11]: 7.5 µM
- IC50 [12]: 40 µM
- IC50 [13]: 80 µM
- IC50 [14]: 3.9 µM
- IC50 [15]: > 2 µM
- IC50 [16]: 3.5 µM
Structure (SMILES): O=C1O/C(=C\Cn2cc(Br)c(=O)[nH]c2=O)C(OCc2ccccc2)=C1OCc1ccccc1
- IC50 [1]: 17.1 µM
- MCC [2]: 5 µM
- IC50 [8]: 3 µM
- IC50 [9]: 90 µM
- IC50 [17]: 30 µM

- IC50 [3]: 2.6 µM
- IC50 [4]: 3.8 µM
- IC50 [5]: 3.5 µM
- IC50 [6]: 2.7 µM
- IC50 [7]: 3.5 µM
- IC50 [10]: 40 µM
- IC50 [11]: 5.1 µM
- IC50 [12]: 60 µM
- IC50 [13]: 40 µM
- IC50 [14]: 10.9 µM
- IC50 [15]: 3.5 µM
- IC50 [16]: 15.1 µM
Structure (SMILES): O=C1O/C(=C\Cn2cc(F)c(=O)[nH]c2=O)C(OCc2ccccc2)=C1OCc1ccccc1
- IC50 [1]: 3.4 µM
- MCC [2]: 20 µM
- IC50 [8]: 9 µM
- IC50 [9]: 20 µM
- IC50 [17]: 40 µM

- IC50 [3]: 5 µM
- IC50 [4]: > 5 µM
- IC50 [5]: > 5 µM
- IC50 [6]: 3.8 µM
- IC50 [7]: > 5 µM
- IC50 [10]: 30 µM
- IC50 [11]: 4.1 µM
- IC50 [12]: > 100 µM
- IC50 [13]: 40 µM
- IC50 [14]: 6.8 µM
- IC50 [15]: > 5 µM
- IC50 [16]: 4.4 µM
Structure (SMILES): O=C1O/C(=C/Cn2cnc3ncnc(Cl)c32)C(OCc2ccccc2)=C1OCc1ccccc1
- IC50 [1]: 11.4 µM
- MCC [2]: 20 µM
- IC50 [8]: 20 µM
- IC50 [9]: 60 µM
- IC50 [17]: 20 µM

- IC50 [3]: 1.3 µM
- IC50 [4]: > 2 µM
- IC50 [5]: > 2 µM
- IC50 [6]: 1 µM
- IC50 [7]: > 2 µM
- IC50 [10]: 40 µM
- IC50 [11]: 12.2 µM
- IC50 [12]: 60 µM
- IC50 [13]: 40 µM
- IC50 [14]: 6.1 µM
- IC50 [15]: > 2 µM
- IC50 [16]: 6 µM
Structure (SMILES): O=C1O/C(=C\Cn2cc(Cl)c(=O)[nH]c2=O)C(OCc2ccccc2)=C1OCc1ccccc1
- IC50 [1]: 16.9 µM
- MCC [2]: 5 µM
- IC50 [8]: 3 µM
- IC50 [9]: 20 µM
- IC50 [17]: 30 µM

- IC50 [3]: 1.3 µM
- IC50 [4]: 1.4 µM
- IC50 [5]: > 2 µM
- IC50 [6]: 1 µM
- IC50 [7]: > 2 µM
- IC50 [10]: 30 µM
- IC50 [11]: 7.5 µM
- IC50 [12]: 70 µM
- IC50 [13]: 80 µM
- IC50 [14]: 3.9 µM
- IC50 [15]: > 2 µM
- IC50 [16]: 3.3 µM
Structure (SMILES): O=C1O/C(=C\Cn2cc(I)c(=O)[nH]c2=O)C(OCc2ccccc2)=C1OCc1ccccc1
- IC50 [1]: 22.6 µM
- MCC [2]: 5 µM
- IC50 [8]: 3 µM
- IC50 [9]: 10 µM
- IC50 [17]: 40 µM

The remaining lines, values behind:

Structure (SMILES): O=C1O/C(=C\Cn2cnc3c(-n4cccc4)ncnc32)C(OCc2ccccc2)=C1OCc1ccccc1
- IC50 [1]: > 200 µM
- MCC [2]: 20 µM
- IC50 [3]: 1.2 µM
- IC50 [4]: 1.5 µM
- IC50 [5]: 2.8 µM
- IC50 [6]: 0.6 µM
- IC50 [7]: > 0.5 µM
- IC50 [8]: 4 µM
- IC50 [9]: > 100 µM
- IC50 [10]: 70 µM
- IC50 [11]: 110 µM
- IC50 [12]: > 100 µM
- IC50 [13]: > 100 µM
- IC50 [14]: 3.9 µM
- IC50 [15]: > 0.5 µM
- IC50 [16]: 5.8 µM
- IC50 [17]: > 100 µM

Structure (SMILES): Nc1nc2c(ncn2COCCO)c(=O)[nH]1 [ACYCLOVIR]
- MCC [2]: > 50 µM
- IC50 [3]: 0.16 µM
- IC50 [4]: 0.78 µM
- IC50 [5]: 17 µM
- IC50 [6]: 12 µM
- IC50 [8]: > 100 µM

Structure (SMILES): O=C1O/C(=C\Cn2cnc3c(Cl)ncnc32)C(OCc2ccccc2)=C1OCc1ccccc1
- IC50 [1]: 16.4 µM
- MCC [2]: 20 µM
- IC50 [3]: > 5 µM
- IC50 [4]: > 5 µM
- IC50 [5]: > 5 µM
- IC50 [6]: > 5 µM
- IC50 [7]: > 5 µM
- IC50 [8]: 8 µM
- IC50 [9]: 60 µM
- IC50 [10]: 30 µM
- IC50 [11]: 11.6 µM
- IC50 [12]: 40 µM
- IC50 [13]: 60 µM
- IC50 [14]: 14.8 µM
- IC50 [15]: > 5 µM
- IC50 [16]: 15.9 µM
- IC50 [17]: 50 µM

Structure (SMILES): O=c1[nH]c(=O)n([C@H]2C[C@H](O)[C@@H](CO)O2)cc1/C=C/Br [BRIVUDINE]
- MCC [2]: > 50 µM
- IC50 [3]: 0.001 µM
- IC50 [4]: 0.005 µM
- IC50 [5]: > 50 µM
- IC50 [6]: > 50 µM
- IC50 [8]: > 100 µM

Structure (SMILES): Nc1nc2c(ncn2COC(CO)CO)c(=O)[nH]1 [GANCICLOVIR]
- MCC [2]: > 50 µM
- IC50 [7]: 5 µM
- IC50 [8]: > 50 µM
- IC50 [15]: 1 µM
